From PubChem BioAssay
Only some compounds are listed: those with a hit (about 3.5% of all), similar ones and a draw of the others.
AHR act: human AHR activation; P35869; AHR-responsive luciferase reporter cells, luminescence; activation, % at 5 µM; 320,000 tested, 2.5% active; in the data active means activation above about 47%;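 further: 0% = vehicle wells and 100% = reference agonist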
hK5 inh: kallikrein 5 (human) inhibition; recombinant hK5, fluorogenic AMC substrate cleavage; inhibition, % at 5 µM; Q9Y337; 210,000 tested, 0.59% active;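 active means inhibition of 40% or more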;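 further: 0% = enzyme controls without compound and 100% = no-enzyme blanks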
STAT3 activator: increases IL-6 driven STAT3 reporter signal. U3A cells, IL-6 STAT3-luciferase reporter, luminescence; 100% = signal with IL-6 EC80 alone. activation (% of control), % at 5.6 µM. 190,000 tested, 0.91% active;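 active means activation above the screen-wide mean of compound activation plus 3 SD, cut at about 130% in these data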;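 further: 0% = background luminescence of wells with medium and substrate only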
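Test system: Human STAT1-deficient U3A cells with stable STAT3-luciferase reporter | Also added: Interleukin-6, 33 ng/mL | Timing: Compound pre-incubation 1 h before IL-6, then 6 h stimulation at 37 °C | Technique: Luciferase reporter luminescence | Read-out: Percent of IL-6-only median luminescence | Benchmarks: IL-6-only wells as 100% reference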
FXIa inh: inhibitors of human coagulation factor XIa | P03951 | purified FXIa, Boc-Glu-Ala-Arg-AMC fluorogenic substrate | inhibition, % at 5 µM | 220,000 tested, 0.14% active;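 active means inhibition of at least 40%; inactive means inhibition below 40%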;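 further: fluorescence of freed AMC excited at 355 nm; 0% = enzyme without compound and 100% = no enzyme blank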
FXIIa inh: factor XIIa (human) inhibition | purified FXIIa, Boc-QGR-AMC fluorogenic substrate, 2 h | inhibition, % at 5 µM | 220,000 tested, 0.3% active | AID 800; in the data active means inhibition above about 40%;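 further: 0% = enzyme with no compound and 100% = blank without enzyme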
Target sequence (P00748 20-372 limits assumed): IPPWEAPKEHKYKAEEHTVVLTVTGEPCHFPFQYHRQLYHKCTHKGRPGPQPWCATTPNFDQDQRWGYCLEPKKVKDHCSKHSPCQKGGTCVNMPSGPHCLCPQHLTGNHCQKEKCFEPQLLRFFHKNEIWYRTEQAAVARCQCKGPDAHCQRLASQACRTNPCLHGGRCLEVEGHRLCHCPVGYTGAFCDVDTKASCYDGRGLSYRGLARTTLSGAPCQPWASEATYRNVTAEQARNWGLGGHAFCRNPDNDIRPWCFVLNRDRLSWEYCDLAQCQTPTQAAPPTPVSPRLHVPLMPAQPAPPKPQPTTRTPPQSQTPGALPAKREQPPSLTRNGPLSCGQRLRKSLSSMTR
Target sequence (P00748 373-615 limits assumed): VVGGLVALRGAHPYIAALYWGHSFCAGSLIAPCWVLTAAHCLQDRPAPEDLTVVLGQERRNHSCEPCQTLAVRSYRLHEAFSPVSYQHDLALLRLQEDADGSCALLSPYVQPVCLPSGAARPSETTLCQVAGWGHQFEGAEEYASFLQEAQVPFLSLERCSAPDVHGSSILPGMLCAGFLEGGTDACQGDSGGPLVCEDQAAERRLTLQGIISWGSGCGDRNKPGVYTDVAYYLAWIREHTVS
Thrombin inh: inhibitors of human thrombin | 220,000 tested, 0.26% active | inhibition, % at 5 µM | alpha-thrombin, Boc-VPR-AMC fluorogenic substrate cleavage | AID 1046;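 active means inhibition at or above 40%; inactive means inhibition below 40%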;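 further: 0% = enzyme with no compound and 100% = wells without enzyme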
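Test system: human alpha-thrombin; medium: pH 7.5 Tris-saline with Tween 20; times: reaction at room temperature; signal: AMC fluorescence at 355 nm excitation and 460 nm emission; also added: Boc-VPR-AMC substrate, 15 µM final; dosing: one concentration per compound, 5 µM, with 0.2% DMSO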
AHR act cf: confirmation of human aryl hydrocarbon receptor activators. shares compounds with AHR act. human cells, AHR-responsive luciferase reporter, luminescence. activation, % at 9 µM. 2,300 tested, 87% active. AID 2845; in the data active means activation above about 49%;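 further: HepG2 hepatoma cells carrying a DRE-driven firefly luciferase reporter; 0% = vehicle wells and 100% = reference agonist wells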
PXR counter: counter-screen for AHR activators: human PXR activators. AID 434939. activation, % at 11.6 µM. 2,300 tested, 88% active. shares compounds with AHR act. cell-based PXR reporter, luciferase luminescence; in the data active means activation above about 11%;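 further: human hepatoma DPX-2 cells expressing full-length human PXR; 0% = DMSO and 100% = reference agonist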
* hit, by the source's call; / = no result shown.

SMILES	AHR act	hK5 inh	STAT3 activator	FXIa inh	FXIIa inh	Thrombin inh	AHR act cf	PXR counter
Cc1ccc2cc(C=C(C#N)C#N)c(Cl)nc2c1	88*	-21	109	11	14	2	31	21*
COC(=O)C1=C(c2ccc(F)cc2F)C[C@@H]2CC[C@H]1N2C(=O)NCc1ccc(C(F)(F)F)cc1	3	/	/	/	/	/	/	/
Cc1ccc2nc3c(cc2c1)CC1(C(=O)N(C)C(=O)N(C)C1=O)C1CCCCN31 (stereo not given)	85*	4	117	7	11	3	78*	72*
Fc1ccc(Cn2nnnc2CN2CCC(n3nnc4cc(C(F)(F)F)ccc43)CC2)cc1	0	-1	/	1	11	2	/	/
NCCc1c(Cc2ccccc2)[nH]c2ccccc12	8	/	/	/	/	/	/	/
COC(=O)C1=C(c2ccc(Cl)c(C(F)(F)F)c2)C[C@@H]2CC[C@H]1N2C(=O)NCc1ccco1	-2	/	/	/	/	/	/	/
Cc1c(CCN)ccc2c1[nH]c1ccccc12	92*	2	/	4	9	3	29	13*
O=C(COc1ccc2ccccc2c1)N1CCN(Cc2c[nH]c3ccccc23)CC1	42	-16	112	2	1	9	/	/
CC1=NN=C(c2ccc(N)cc2)c2cc3c(cc2C1)OCO3	0	/	/	/	/	/	/	/
COC(=O)c1cccc(N=Cc2c(O)n(Cc3ccc(F)cc3)c(=O)[nH]c2=O)c1	1	-3	/	-3	3	1	/	/
CC(N)Cc1c[nH]c2ccc(OCc3cccs3)cc12 (stereo not given)	80*	/	/	/	/	/	51*	11*
CCOC(=O)c1c(C)n(CCOC)c2ccc(O)cc12	92*	6	108	0	6	4	80*	19*
COCCOC(=O)c1c(N)n(Cc2ccco2)c2nc3ccccc3nc12	82*	/	96	/	/	/	36	91*
